In brackets after ≈: the same amount, converted by molar mass. Activity calls are given as the source filed them. The calls are words filed in the database; no cut-off is given here.

Chain of DNA gyrase subunit A/DNA gyrase subunit B (P9WG45 whole entry): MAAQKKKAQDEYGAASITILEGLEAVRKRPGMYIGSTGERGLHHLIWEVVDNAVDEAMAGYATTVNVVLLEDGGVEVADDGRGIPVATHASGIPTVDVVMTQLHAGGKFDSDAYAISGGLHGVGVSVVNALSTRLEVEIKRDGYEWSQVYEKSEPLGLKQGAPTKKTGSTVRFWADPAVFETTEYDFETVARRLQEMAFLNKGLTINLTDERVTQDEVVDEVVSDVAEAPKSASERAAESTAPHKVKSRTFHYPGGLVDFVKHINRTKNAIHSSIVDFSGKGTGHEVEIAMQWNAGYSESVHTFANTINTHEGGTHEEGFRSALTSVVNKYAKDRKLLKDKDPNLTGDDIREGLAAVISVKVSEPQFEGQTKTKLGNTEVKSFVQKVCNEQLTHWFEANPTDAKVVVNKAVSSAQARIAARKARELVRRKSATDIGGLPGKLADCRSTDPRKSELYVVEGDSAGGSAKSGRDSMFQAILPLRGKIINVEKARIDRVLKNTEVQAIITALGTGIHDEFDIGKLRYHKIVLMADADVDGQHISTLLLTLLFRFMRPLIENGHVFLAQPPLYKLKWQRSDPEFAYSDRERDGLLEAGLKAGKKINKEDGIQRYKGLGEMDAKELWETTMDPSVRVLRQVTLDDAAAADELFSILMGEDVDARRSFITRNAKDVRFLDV
Chain of DNA gyrase subunit A/DNA gyrase subunit B (P9WG47 whole entry): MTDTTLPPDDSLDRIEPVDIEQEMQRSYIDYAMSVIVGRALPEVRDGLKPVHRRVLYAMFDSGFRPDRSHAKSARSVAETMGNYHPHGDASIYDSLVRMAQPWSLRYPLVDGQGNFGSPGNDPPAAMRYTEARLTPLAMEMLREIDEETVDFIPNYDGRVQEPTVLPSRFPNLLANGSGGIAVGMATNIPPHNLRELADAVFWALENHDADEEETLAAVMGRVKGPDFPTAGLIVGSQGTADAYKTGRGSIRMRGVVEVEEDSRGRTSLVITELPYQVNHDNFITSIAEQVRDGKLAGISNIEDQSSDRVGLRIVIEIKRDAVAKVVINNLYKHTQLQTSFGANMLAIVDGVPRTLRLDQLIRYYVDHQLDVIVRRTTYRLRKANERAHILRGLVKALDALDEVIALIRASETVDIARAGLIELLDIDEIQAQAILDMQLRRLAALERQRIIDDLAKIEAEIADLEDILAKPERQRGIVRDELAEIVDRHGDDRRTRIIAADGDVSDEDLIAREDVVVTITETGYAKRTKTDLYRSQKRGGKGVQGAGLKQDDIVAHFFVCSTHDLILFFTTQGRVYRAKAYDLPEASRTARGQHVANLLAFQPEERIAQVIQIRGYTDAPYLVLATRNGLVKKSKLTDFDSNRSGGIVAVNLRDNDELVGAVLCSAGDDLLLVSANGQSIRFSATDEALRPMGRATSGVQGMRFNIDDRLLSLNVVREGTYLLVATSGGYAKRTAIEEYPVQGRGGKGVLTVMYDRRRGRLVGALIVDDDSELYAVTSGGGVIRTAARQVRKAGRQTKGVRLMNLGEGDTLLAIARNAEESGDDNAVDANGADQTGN
Chain of DNA gyrase subunit B (Mycobacterium smegmatis) (P0C559 2-675 limits assumed): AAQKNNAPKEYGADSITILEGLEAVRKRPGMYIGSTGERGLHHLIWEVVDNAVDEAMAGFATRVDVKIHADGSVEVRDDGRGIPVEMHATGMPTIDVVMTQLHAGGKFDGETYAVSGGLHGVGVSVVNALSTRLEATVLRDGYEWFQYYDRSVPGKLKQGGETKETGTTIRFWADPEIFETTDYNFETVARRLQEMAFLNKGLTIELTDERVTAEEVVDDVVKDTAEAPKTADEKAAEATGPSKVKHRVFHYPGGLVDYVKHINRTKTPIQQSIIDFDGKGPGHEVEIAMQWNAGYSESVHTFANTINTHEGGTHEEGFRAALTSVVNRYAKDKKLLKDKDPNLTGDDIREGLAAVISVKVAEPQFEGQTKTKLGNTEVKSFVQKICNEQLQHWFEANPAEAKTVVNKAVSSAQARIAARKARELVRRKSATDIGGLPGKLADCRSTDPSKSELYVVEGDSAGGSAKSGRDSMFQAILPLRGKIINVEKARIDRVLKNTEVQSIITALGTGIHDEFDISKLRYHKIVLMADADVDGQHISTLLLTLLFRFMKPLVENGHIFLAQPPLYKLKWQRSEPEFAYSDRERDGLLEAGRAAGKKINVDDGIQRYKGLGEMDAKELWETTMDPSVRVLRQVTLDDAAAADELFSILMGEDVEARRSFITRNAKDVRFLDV

The test system of the first series is Mycobacterium tuberculosis. As to the kind of experiment: Inhibition of Mycobacterium tuberculosis DNA topoisomerase 1 assessed as DNA relaxation at 50 uM.
Conditions: not given
For `Cc1ccc2nc3ccccc3c(Nc3ccc(NS(=O)(=O)c4ccc(Cl)cc4)cc3)c2c1`, the inhibition (usually the percentage by which the read-out fell short of the control) was “inactive”.

For `Cc1ccc(S(=O)(=O)Nc2ccc(Nc3c4ccccc4nc4ccc(C)cc34)cc2)cc1`, the inhibition result is “inactive”.

Take `Cc1ccc2nc3ccccc3c(Nc3ccc(NC(=O)Nc4ccccc4)cc3)c2c1`: the inhibition entry was “inactive”.

As to `O=C(Nc1ccccc1)Nc1ccc(Nc2c3ccccc3nc3ccc(Cl)cc23)cc1`, the inhibition result was “inactive”.

As to `O=C(Nc1ccccc1)Nc1ccc(Nc2c3ccccc3nc3ccccc23)cc1`, the inhibition entry was “inactive”.

Turning to `O=S(=O)(Nc1ccc(Nc2c3ccccc3nc3ccccc23)cc1)c1ccc(Cl)cc1`, the inhibition entry is “inactive”.

Regarding `O=C(Nc1ccc(Cl)cc1)Nc1ccc(Nc2c3ccccc3nc3ccc(Cl)cc23)cc1`, the inhibition entry is “inactive”.

Take `Cc1ccc(S(=O)(=O)Nc2ccc(Nc3c4ccccc4nc4ccc(Cl)cc34)cc2)cc1`: the inhibition result was “inactive”.

On to `O=S(=O)(Nc1ccc(Nc2c3ccccc3nc3ccc(Cl)cc23)cc1)c1ccc(Cl)cc1`, for which the inhibition entry was “inactive”.

The next series has as its target DNA gyrase subunit A/DNA gyrase subunit B (Mycobacterium tuberculosis (strain ATCC 25618 / H37Rv), UniProt P9WG45+P9WG47). As to the kind of experiment: Inhibition of Mycobacterium tuberculosis DNA gyrase assessed as inhibition of DNA supercoiling after 30 mins by electrophoresis.
Conditions: not given
`Cc1ccc2nc3ccccc3c(Nc3ccc(NS(=O)(=O)c4ccc(Cl)cc4)cc3)c2c1`: the IC50 (as a rule, the point on the concentration scale where inhibition reaches its midpoint) is 5.21 µM.

As for `Cc1ccc(S(=O)(=O)Nc2ccc(Nc3c4ccccc4nc4ccc(C)cc34)cc2)cc1`, the IC50 amounted to 9.8 µM.

Take `Cc1ccc2nc3ccccc3c(Nc3ccc(NC(=O)Nc4ccccc4)cc3)c2c1`: the IC50 was found to be 22.1 µM.

Consider `O=C(Nc1ccccc1)Nc1ccc(Nc2c3ccccc3nc3ccc(Cl)cc23)cc1`, for which the IC50 came to 23.6 µM.

Consider `O=C(Nc1ccccc1)Nc1ccc(Nc2c3ccccc3nc3ccccc23)cc1`, for which the IC50 came to 32.6 µM.

With `O=S(=O)(Nc1ccc(Nc2c3ccccc3nc3ccccc23)cc1)c1ccc(Cl)cc1`, the IC50 was 23.8 µM.

As for `O=C(Nc1ccc(Cl)cc1)Nc1ccc(Nc2c3ccccc3nc3ccc(Cl)cc23)cc1`, the IC50 was found to be 11.8 µM.

With `Cc1ccc(S(=O)(=O)Nc2ccc(Nc3c4ccccc4nc4ccc(Cl)cc34)cc2)cc1`, the IC50 came out at 22.8 µM.

Regarding `O=S(=O)(Nc1ccc(Nc2c3ccccc3nc3ccc(Cl)cc23)cc1)c1ccc(Cl)cc1`, the 50% inhibitory concentration (IC50) was 12.4 µM.

Tested on in a further series: not listed separately
The series is described as follows: Toxicity in zebrafish embryo assessed as heart rate at 30 uM. The following applies: in vivo. Also on record: species or system Danio rerio. The method in brief:
(§1)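 Zebrafish embryos from 2 female:3 male breeding, raised in E3 medium at 28 °C. Compound given at 1 to 30 µM in 0.1% DMSO vehicle, 20 µM terfenadine as reference, 4 h incubation. Embryos treated with tricaine, then 30 beats timed per atrium and ventricle. Rate = 1800/time(s) beats/min; AV ratio derived from these counts.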
For `Cc1ccc2nc3ccccc3c(Nc3ccc(NS(=O)(=O)c4ccc(Cl)cc4)cc3)c2c1`, the Activity entry was “Non-toxic”.

The target of the next series is DNA gyrase (Pseudomonas aeruginosa) (UniProt P48372+Q9I7C2). The series is described as follows: Inhibition of Pseudomonas aeruginosa DNA gyrase assessed as inhibition of DNA supercoiling. In kind it is protein-complex assay.
Conditions: not given
`Cc1ccc2nc3ccccc3c(Nc3ccc(NS(=O)(=O)c4ccc(Cl)cc4)cc3)c2c1`: the inhibition entry is “inactive”.

As to `Cc1ccc(S(=O)(=O)Nc2ccc(Nc3c4ccccc4nc4ccc(C)cc34)cc2)cc1`, the inhibition entry was “inactive”.

As to `Cc1ccc2nc3ccccc3c(Nc3ccc(NC(=O)Nc4ccccc4)cc3)c2c1`, the inhibition entry was “inactive”.

For the compound `O=C(Nc1ccccc1)Nc1ccc(Nc2c3ccccc3nc3ccc(Cl)cc23)cc1`, the inhibition result was “inactive”.

In the case of `O=C(Nc1ccccc1)Nc1ccc(Nc2c3ccccc3nc3ccccc23)cc1`, the inhibition result is “inactive”.

With `O=S(=O)(Nc1ccc(Nc2c3ccccc3nc3ccccc23)cc1)c1ccc(Cl)cc1`, the inhibition entry was “inactive”.

As to `O=C(Nc1ccc(Cl)cc1)Nc1ccc(Nc2c3ccccc3nc3ccc(Cl)cc23)cc1`, the inhibition entry is “inactive”.

Consider `Cc1ccc(S(=O)(=O)Nc2ccc(Nc3c4ccccc4nc4ccc(Cl)cc34)cc2)cc1`, for which the inhibition result is “inactive”.

Consider `O=S(=O)(Nc1ccc(Nc2c3ccccc3nc3ccc(Cl)cc23)cc1)c1ccc(Cl)cc1`, for which the inhibition result was “inactive”.

Another series deals with Mycobacterium tuberculosis. The series is described as follows: Antimicrobial activity against Mycobacterium tuberculosis H37Rv ATCC 27294 after 28 days by alamar blue assay. In kind it is functional. The following applies: H37Rv ATCC 27294, 672 h. A general note: The colour change of resazurin is a common sign of viable cells or microbes.
In the case of `Cc1ccc2nc3ccccc3c(Nc3ccc(NS(=O)(=O)c4ccc(Cl)cc4)cc3)c2c1`, the MIC – broadly, the least concentration at which growth counts as inhibited – worked out at 6.59 µM (≈ 3.12 µg/mL).

On to `Cc1ccc(S(=O)(=O)Nc2ccc(Nc3c4ccccc4nc4ccc(C)cc34)cc2)cc1`, for which the MIC turned out to be 27.6 µM (≈ 12.5 µg/mL).

`Cc1ccc2nc3ccccc3c(Nc3ccc(NC(=O)Nc4ccccc4)cc3)c2c1`: the MIC turned out to be 29.9 µM (≈ 12.5 µg/mL).

The compound `O=C(Nc1ccccc1)Nc1ccc(Nc2c3ccccc3nc3ccc(Cl)cc23)cc1` showed an MIC of 28.5 µM (≈ 12.5 µg/mL).

With `O=C(Nc1ccccc1)Nc1ccc(Nc2c3ccccc3nc3ccccc23)cc1`, the MIC is > 61.8 µM.

`O=S(=O)(Nc1ccc(Nc2c3ccccc3nc3ccccc23)cc1)c1ccc(Cl)cc1` displayed an MIC of 27.2 µM (≈ 12.5 µg/mL).

Consider `O=C(Nc1ccc(Cl)cc1)Nc1ccc(Nc2c3ccccc3nc3ccc(Cl)cc23)cc1`, for which the MIC turned out to be 13.2 µM (≈ 6.25 µg/mL).

With `Cc1ccc(S(=O)(=O)Nc2ccc(Nc3c4ccccc4nc4ccc(Cl)cc34)cc2)cc1`, the MIC was > 52.8 µM.

The compound `O=S(=O)(Nc1ccc(Nc2c3ccccc3nc3ccc(Cl)cc23)cc1)c1ccc(Cl)cc1` showed an MIC of 25.1 µM (≈ 12.4 µg/mL).

The subject of another series is Escherichia coli. As to the kind of experiment: Inhibition of Escherichia coli DNA gyrase assessed as inhibition of DNA supercoiling.
Conditions: not given
`Cc1ccc2nc3ccccc3c(Nc3ccc(NS(=O)(=O)c4ccc(Cl)cc4)cc3)c2c1`: the inhibition entry was “inactive”.

Consider `Cc1ccc(S(=O)(=O)Nc2ccc(Nc3c4ccccc4nc4ccc(C)cc34)cc2)cc1`, for which the inhibition entry is “inactive”.

Regarding `Cc1ccc2nc3ccccc3c(Nc3ccc(NC(=O)Nc4ccccc4)cc3)c2c1`, the inhibition entry was “inactive”.

Take `O=C(Nc1ccccc1)Nc1ccc(Nc2c3ccccc3nc3ccc(Cl)cc23)cc1`: the inhibition entry is “inactive”.

For `O=C(Nc1ccccc1)Nc1ccc(Nc2c3ccccc3nc3ccccc23)cc1`, the inhibition result is “inactive”.

Take `O=S(=O)(Nc1ccc(Nc2c3ccccc3nc3ccccc23)cc1)c1ccc(Cl)cc1`: the inhibition entry was “inactive”.

Consider `O=C(Nc1ccc(Cl)cc1)Nc1ccc(Nc2c3ccccc3nc3ccc(Cl)cc23)cc1`, for which the inhibition entry was “inactive”.

For the compound `Cc1ccc(S(=O)(=O)Nc2ccc(Nc3c4ccccc4nc4ccc(Cl)cc34)cc2)cc1`, the inhibition entry is “inactive”.

For `O=S(=O)(Nc1ccc(Nc2c3ccccc3nc3ccc(Cl)cc23)cc1)c1ccc(Cl)cc1`, the inhibition result is “inactive”.

Tested on in another series: not listed separately
The series is described as follows: Cytotoxicity against mouse RAW264.7 cells assessed as inhibition of cell growth at 50 uM after 72 hrs by MTT assay. It is filed as cell-based.
Conditions: not given
In short, it runs like this:
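RAW 264.7 mouse macrophages exposed to compound at 50 µM for 72 h. Viability read by MTT conversion to formazan, reported as percent inhibition.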
A general note: Formazan colour is commonly taken as a measure of viable cells.
Turning to `Cc1ccc2nc3ccccc3c(Nc3ccc(NS(=O)(=O)c4ccc(Cl)cc4)cc3)c2c1`, the inhibition at 72 h, 50 µM came to 11.8%.

As to `Cc1ccc(S(=O)(=O)Nc2ccc(Nc3c4ccccc4nc4ccc(C)cc34)cc2)cc1`, the inhibition at 72 h, 50 µM came to 27.8%.

For `Cc1ccc2nc3ccccc3c(Nc3ccc(NC(=O)Nc4ccccc4)cc3)c2c1`, the inhibition at 72 h, 50 µM turned out to be 24.8%.

On to `O=C(Nc1ccccc1)Nc1ccc(Nc2c3ccccc3nc3ccc(Cl)cc23)cc1`, for which the inhibition at 72 h, 50 µM was 27.7%.

For the compound `O=C(Nc1ccccc1)Nc1ccc(Nc2c3ccccc3nc3ccccc23)cc1`, the inhibition at 72 h, 50 µM is 30.4%.

As for `O=S(=O)(Nc1ccc(Nc2c3ccccc3nc3ccccc23)cc1)c1ccc(Cl)cc1`, the inhibition at 72 h, 50 µM worked out at 34.2%.

For `O=C(Nc1ccc(Cl)cc1)Nc1ccc(Nc2c3ccccc3nc3ccc(Cl)cc23)cc1`, the inhibition at 72 h, 50 µM was 17.1%.

In the case of `Cc1ccc(S(=O)(=O)Nc2ccc(Nc3c4ccccc4nc4ccc(Cl)cc34)cc2)cc1`, the inhibition at 72 h, 50 µM came out at 38.5%.

As for `O=S(=O)(Nc1ccc(Nc2c3ccccc3nc3ccc(Cl)cc23)cc1)c1ccc(Cl)cc1`, the inhibition at 72 h, 50 µM turned out to be 14.2%.

For a further series, the target named is DNA gyrase (Staphylococcus aureus) (UniProt P0A0K8+P20831). The series is described as follows: Inhibition of Staphylococcus aureus DNA gyrase assessed as inhibition of DNA supercoiling. It is filed as protein-complex assay.
Chain of DNA gyrase (Staphylococcus aureus) (P0A0K8 2-644 limits assumed): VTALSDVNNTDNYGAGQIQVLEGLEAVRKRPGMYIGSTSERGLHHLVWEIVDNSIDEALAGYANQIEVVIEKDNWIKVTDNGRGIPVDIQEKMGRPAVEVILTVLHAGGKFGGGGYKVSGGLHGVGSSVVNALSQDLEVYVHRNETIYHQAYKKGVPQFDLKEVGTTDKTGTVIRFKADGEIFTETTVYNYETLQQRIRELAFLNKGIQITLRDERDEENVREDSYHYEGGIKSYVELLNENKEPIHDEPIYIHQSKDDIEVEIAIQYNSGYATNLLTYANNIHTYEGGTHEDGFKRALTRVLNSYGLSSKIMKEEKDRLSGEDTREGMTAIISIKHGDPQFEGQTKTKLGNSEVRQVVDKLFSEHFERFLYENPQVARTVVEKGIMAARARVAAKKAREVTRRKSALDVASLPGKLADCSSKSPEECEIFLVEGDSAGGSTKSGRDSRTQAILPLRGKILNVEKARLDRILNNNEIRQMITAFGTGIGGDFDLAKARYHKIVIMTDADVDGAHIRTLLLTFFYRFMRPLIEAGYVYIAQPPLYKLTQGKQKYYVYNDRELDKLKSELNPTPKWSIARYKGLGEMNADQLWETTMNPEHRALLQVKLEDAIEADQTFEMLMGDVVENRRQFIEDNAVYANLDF
Chain of DNA gyrase (Staphylococcus aureus) (P20831 whole entry partner): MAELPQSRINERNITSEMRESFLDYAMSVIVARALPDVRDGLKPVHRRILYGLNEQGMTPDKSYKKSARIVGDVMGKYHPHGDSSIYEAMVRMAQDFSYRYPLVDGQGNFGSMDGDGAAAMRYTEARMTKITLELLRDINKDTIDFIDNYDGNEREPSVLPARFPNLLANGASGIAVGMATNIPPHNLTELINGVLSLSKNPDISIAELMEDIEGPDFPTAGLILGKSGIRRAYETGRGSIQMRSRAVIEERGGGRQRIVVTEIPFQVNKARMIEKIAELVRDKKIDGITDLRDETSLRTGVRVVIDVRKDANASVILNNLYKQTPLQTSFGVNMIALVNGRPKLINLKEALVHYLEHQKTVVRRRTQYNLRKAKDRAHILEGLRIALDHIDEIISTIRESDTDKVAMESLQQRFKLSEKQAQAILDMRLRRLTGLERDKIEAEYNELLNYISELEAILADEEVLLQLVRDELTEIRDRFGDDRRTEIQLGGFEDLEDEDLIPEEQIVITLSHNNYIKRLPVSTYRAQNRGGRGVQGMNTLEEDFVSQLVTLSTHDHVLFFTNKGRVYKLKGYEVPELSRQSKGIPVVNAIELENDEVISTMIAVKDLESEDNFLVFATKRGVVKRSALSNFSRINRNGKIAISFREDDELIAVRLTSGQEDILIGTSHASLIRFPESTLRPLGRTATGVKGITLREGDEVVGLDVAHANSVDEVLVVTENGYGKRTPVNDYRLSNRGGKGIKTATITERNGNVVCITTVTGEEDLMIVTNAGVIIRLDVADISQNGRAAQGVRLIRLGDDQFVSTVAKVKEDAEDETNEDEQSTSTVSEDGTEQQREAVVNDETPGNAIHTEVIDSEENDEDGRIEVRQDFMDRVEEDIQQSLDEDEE
Conditions: not given
`Cc1ccc2nc3ccccc3c(Nc3ccc(NS(=O)(=O)c4ccc(Cl)cc4)cc3)c2c1`: the inhibition entry was “inactive”.

On to `Cc1ccc(S(=O)(=O)Nc2ccc(Nc3c4ccccc4nc4ccc(C)cc34)cc2)cc1`, for which the inhibition result was “inactive”.

As for `Cc1ccc2nc3ccccc3c(Nc3ccc(NC(=O)Nc4ccccc4)cc3)c2c1`, the inhibition entry was “inactive”.

Regarding `O=C(Nc1ccccc1)Nc1ccc(Nc2c3ccccc3nc3ccc(Cl)cc23)cc1`, the inhibition entry was “inactive”.

On to `O=C(Nc1ccccc1)Nc1ccc(Nc2c3ccccc3nc3ccccc23)cc1`, for which the inhibition result was “inactive”.

Turning to `O=S(=O)(Nc1ccc(Nc2c3ccccc3nc3ccccc23)cc1)c1ccc(Cl)cc1`, the inhibition entry was “inactive”.

Take `O=C(Nc1ccc(Cl)cc1)Nc1ccc(Nc2c3ccccc3nc3ccc(Cl)cc23)cc1`: the inhibition result is “inactive”.

With `Cc1ccc(S(=O)(=O)Nc2ccc(Nc3c4ccccc4nc4ccc(Cl)cc34)cc2)cc1`, the inhibition result was “inactive”.

For `O=S(=O)(Nc1ccc(Nc2c3ccccc3nc3ccc(Cl)cc23)cc1)c1ccc(Cl)cc1`, the inhibition entry is “inactive”.

Tested on in the next series: not listed separately
As to the kind of experiment: Inhibition of zebrafish ERG at 1 to 30 uM. Also on record: species or system Danio rerio.
Conditions: not given
The method in brief: as §1
Regarding `Cc1ccc2nc3ccccc3c(Nc3ccc(NS(=O)(=O)c4ccc(Cl)cc4)cc3)c2c1`, the “inhibition (INH)” value is listed as “Not Active”.

Tested on in the next series: not listed separately
As to the kind of experiment: Toxicity in zebrafish embryo assessed as atrio-ventricular ratio at 30 uM. Also on record: species or system Danio rerio. The following applies: in vivo. In short, it runs like this: as §1
Take `Cc1ccc2nc3ccccc3c(Nc3ccc(NS(=O)(=O)c4ccc(Cl)cc4)cc3)c2c1`: the Activity entry was “Non-toxic”.

A further series concerns the target DNA gyrase subunit B (Mycobacterium smegmatis) (UniProt P0C559). The series is described as follows: Inhibition of Mycobacterium smegmatis GyrB by ATPase assay. The following applies: Mycolicibacterium smegmatis.
For `Cc1ccc2nc3ccccc3c(Nc3ccc(NS(=O)(=O)c4ccc(Cl)cc4)cc3)c2c1`, the inhibition result was “inactive”.

`Cc1ccc(S(=O)(=O)Nc2ccc(Nc3c4ccccc4nc4ccc(C)cc34)cc2)cc1`: the inhibition result is “inactive”.

`Cc1ccc2nc3ccccc3c(Nc3ccc(NC(=O)Nc4ccccc4)cc3)c2c1`: the inhibition entry was “inactive”.

As for `O=C(Nc1ccccc1)Nc1ccc(Nc2c3ccccc3nc3ccc(Cl)cc23)cc1`, the inhibition result was “inactive”.

In the case of `O=C(Nc1ccccc1)Nc1ccc(Nc2c3ccccc3nc3ccccc23)cc1`, the inhibition entry was “inactive”.

`O=S(=O)(Nc1ccc(Nc2c3ccccc3nc3ccccc23)cc1)c1ccc(Cl)cc1`: the inhibition entry was “inactive”.

As to `O=C(Nc1ccc(Cl)cc1)Nc1ccc(Nc2c3ccccc3nc3ccc(Cl)cc23)cc1`, the inhibition entry was “inactive”.

Consider `Cc1ccc(S(=O)(=O)Nc2ccc(Nc3c4ccccc4nc4ccc(Cl)cc34)cc2)cc1`, for which the inhibition entry is “inactive”.

With `O=S(=O)(Nc1ccc(Nc2c3ccccc3nc3ccc(Cl)cc23)cc1)c1ccc(Cl)cc1`, the inhibition entry was “inactive”.
